# How the values were obtained:
# [1] = Tested for the velocity of 2.8 mM compound relative to that of 2.8 mM MgATP in the assay
# Method in brief: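 E. coli TK substrate test. 0.5 h after adding inhibitor, the mixture was diluted to 2.8 mM derivative in thymidine assay medium without ATP and with 1.42 mM MnCl2. Incubated 15 min at 37 °C, in the linear range. [14C]TMP formed was compared with that from 2.8 mM ATP under the same conditions.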
# [2] = system: Saccharomyces cerevisiae; test: Substrate activity against yeast hexokinase as 1:1 Mg complexes at 5.0 mM
# Method in brief: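 Hexokinase activity read at 22 °C as A340 change, coupled to glucose-6-phosphate dehydrogenase, in 0.05 M Tris-HCl pH 7.6 with 6.6 mM MgCl2, 10 mM α-D-glucose and 0.93 mM NADP. Donor was 5.0 mM MgATP derivative (1:1 Mg complex) in place of ATP. Yeast HK was isoelectric-focused. Rat HK I and III came from electrofocused liver extract, HK II from dialysed muscle extract.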
# [3] = Substrate concentration for half maximal velocity was reported for rat hexokinase I
# Method in brief: (§1)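 Coupled glucose-6-phosphate dehydrogenase/NADP assay: A340 rate at 22 °C in 0.05 M Tris-HCl pH 7.6 with 6.6 mM MgCl2, 10 mM α-D-glucose and 0.93 mM NADP, nucleotide varied. KM was taken from linear double-reciprocal plots. Rat HK I and III came from electrofocused, dialysed liver extract, HK II from dialysed muscle extract, and yeast HK was isoelectric-focused.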
# [4] = system: Saccharomyces cerevisiae; test: Compound was tested for time dependent inhibition of hexokinase activity after 6 hr, at 0 degrees celsius, with 10 mM ATP derivative in yeast hexokinase
# [5] = molecular target: T1, Hexokinase-3 (Rattus norvegicus) (UniProt P27926); test: Time dependent inhibition of Hexokinase type III activity after 6 h, at 22 degrees celsius, at 5 mM
# T1 sequence (whole entry): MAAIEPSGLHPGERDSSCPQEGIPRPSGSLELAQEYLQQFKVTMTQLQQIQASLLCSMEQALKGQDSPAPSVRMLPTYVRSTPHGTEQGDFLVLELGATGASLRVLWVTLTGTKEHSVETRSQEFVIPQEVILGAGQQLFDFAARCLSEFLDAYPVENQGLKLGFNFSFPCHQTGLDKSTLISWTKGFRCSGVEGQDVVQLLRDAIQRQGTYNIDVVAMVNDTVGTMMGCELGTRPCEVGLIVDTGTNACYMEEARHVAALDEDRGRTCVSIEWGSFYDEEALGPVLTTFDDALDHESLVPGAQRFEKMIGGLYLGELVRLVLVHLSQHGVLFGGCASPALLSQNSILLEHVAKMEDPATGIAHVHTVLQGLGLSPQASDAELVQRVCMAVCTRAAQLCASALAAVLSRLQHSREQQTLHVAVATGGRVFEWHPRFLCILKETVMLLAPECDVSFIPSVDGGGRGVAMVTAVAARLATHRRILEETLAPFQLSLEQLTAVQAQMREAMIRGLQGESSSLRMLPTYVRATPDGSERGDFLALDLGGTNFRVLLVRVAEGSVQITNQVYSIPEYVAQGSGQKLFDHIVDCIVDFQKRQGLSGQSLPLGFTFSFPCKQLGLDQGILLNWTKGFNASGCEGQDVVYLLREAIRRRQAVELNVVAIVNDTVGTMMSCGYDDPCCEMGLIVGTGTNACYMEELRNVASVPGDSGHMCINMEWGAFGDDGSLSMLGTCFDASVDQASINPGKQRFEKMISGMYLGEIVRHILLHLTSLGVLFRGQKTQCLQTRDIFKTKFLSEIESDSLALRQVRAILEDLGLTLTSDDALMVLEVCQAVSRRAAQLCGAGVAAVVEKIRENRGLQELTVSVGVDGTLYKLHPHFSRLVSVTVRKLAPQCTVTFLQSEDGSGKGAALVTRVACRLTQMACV
# [6] = Substrate concentration for half maximal velocity was reported for rat hexokinase III; method in brief: as §1
# [7] = Compound was tested for substrate constants with yeast hexokinase. Maximal velocity Vmax was reported
# Method in brief: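 Hexokinase KM and Vmax taken from linear double-reciprocal plots of initial velocity vs. nucleotide level. Assays at 22 °C, coupled to glucose-6-phosphate dehydrogenase (A340), in 0.05 M Tris-HCl pH 7.6 with 6.6 mM MgCl2, 10 mM glucose and 0.93 mM NADP. Yeast HK was isoelectric-focused. Rat HK I and III came from liver, HK II from muscle (male Sprague-Dawley).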
# [8] = molecular target: T2, Hexokinase-1 (Rattus norvegicus) (UniProt P05708); test: Time dependent inhibition of Hexokinase type I activity after 6 h, at 22 degrees celsius, at 5 mM compound
# T2 sequence (whole entry): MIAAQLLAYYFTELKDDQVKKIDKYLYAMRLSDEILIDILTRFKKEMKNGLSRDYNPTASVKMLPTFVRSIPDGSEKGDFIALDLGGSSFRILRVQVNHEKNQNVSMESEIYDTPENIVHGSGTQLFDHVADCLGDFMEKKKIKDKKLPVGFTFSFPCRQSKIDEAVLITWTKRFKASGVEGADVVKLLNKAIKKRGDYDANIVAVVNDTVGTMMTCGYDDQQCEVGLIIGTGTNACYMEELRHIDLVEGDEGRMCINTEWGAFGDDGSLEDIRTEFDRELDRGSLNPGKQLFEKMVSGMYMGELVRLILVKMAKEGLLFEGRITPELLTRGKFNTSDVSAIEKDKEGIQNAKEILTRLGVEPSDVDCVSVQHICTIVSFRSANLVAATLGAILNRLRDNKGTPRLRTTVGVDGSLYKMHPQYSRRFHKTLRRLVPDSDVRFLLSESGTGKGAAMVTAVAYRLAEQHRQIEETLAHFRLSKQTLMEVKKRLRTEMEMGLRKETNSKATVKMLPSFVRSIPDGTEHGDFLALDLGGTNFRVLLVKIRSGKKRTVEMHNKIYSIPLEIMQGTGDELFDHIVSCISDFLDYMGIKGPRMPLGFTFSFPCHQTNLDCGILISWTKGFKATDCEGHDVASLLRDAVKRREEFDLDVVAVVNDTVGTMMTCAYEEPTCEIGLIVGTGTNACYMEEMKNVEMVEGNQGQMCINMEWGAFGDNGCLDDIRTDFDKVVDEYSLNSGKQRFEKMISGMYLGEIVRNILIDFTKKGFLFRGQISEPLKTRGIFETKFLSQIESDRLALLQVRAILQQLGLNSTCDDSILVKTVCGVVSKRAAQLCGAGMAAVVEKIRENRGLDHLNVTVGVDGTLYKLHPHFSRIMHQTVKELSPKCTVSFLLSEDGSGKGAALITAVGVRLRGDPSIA
# [9] = Compound was tested for substrate constants with rat hexokinase. Maximal velocity Vmax was reported
# Method in brief: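 Rat HK I and HK III came from liver extract of an adult male Sprague-Dawley rat and were separated by electrofocusing and dialysed; HK II was dialysed muscle extract. The coupled assay ran at 22 °C in 0.05 M Tris-HCl pH 7.6 with 6.6 mM MgCl2, 10 mM glucose, 0.93 mM NADP and G6P dehydrogenase, read at 340 nm. Constants came from linear double-reciprocal plots.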
compound,measurement,setting,value
Nc1ncnc2c1ncn2[C@@H]1O[C@H](COP(=O)(O)OP(=O)(O)OP(=O)(O)O)[C@@H](O)[C@H]1O,Velocity,[1],100%
same,Relative velocity,[2],1
same,Km,[3],440 µM
same,inhibition,[4],0%
same,inhibition,[5],0%
same,Km,[6],910 µM
same,Vmax,[7],100%
same,inhibition,[8],0%
same,Vmax,[9],100%
